HIV Env fusion = inhibitors of HIV-1 Env-driven cell-cell fusion, primary screen, HeLa-JRFL effector, CEM21 target cells, luciferase; inhibition, % at 12.3 µM; 1.1% of 360,000 active; AID 651610, 2012;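 active = mean replicate inhibition score of at least 50 and every replicate individually at or above 50; inconclusive = only one of the two criteria met; inactive = mean below 50 and not all replicates reaching 50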
Wnt act = Wnt/beta-catenin pathway activators, primary screen, cell-based, plate reader, single point; Wnt/beta-catenin reporter cell assay, activator; activation, % at 9.35 µM; 1.2% of 300,000 active; AID 743398, 2014; in the data active = activation above about 30%, passing the limit was not always enough; inconclusive = no clear call, values can overlap the other calls
ERAP1 inh = human ERAP1 aminopeptidase inhibitors, primary screen, biochemical, single point, plate reader. 0.15% of 340,000 active. Endoplasmic reticulum aminopeptidase 1 (Homo sapiens), Q9NZ08. recombinant ERAP1, Leu-AMC fluorescence, 60 min. inhibition, % at 10.7 µM;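 active = mean replicate inhibition of at least 30%, or all replicates individually reaching that 30% level; inactive = mean below 30% and not every replicate reaching it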
esBAF inh = Bmi1 luciferase reporter increase in mESCs, primary screen, esBAF inhibitor project, mouse ES cells, Bmi1 luciferase knock-in, single point; AID 602393, 2012; 24 h; 100% = twice the neutral-well signal; reporter increase, % at 12.5 µM; 2% of 350,000 active; in the data active = activation above about 40%; inconclusive = no clear call, values can overlap the other calls;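 note: a rise in the Bmi1 reporter signal indicates esBAF inhibition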
MITF TRPM1 HTS = activators of MITF-driven TRPM1 promoter reporter, primary screen, cell-based, SK-MEL-5, luciferase, single point; SK-MEL-5 TRPM1-promoter luciferase, 24 h; % of positive control, neutral wells = 0; activation, % at 12.5 µM; 0.75% of 300,000 active; AID 588334, 2011;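 active = mean activation of at least 80% with every replicate also reaching 80%; inconclusive = mean reaches 80% but some replicate falls short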
Cneo AK release = Cryptococcus neoformans cell lysis inducers, primary screen, AK release luminescence, single concentration; C. neoformans lysis, adenylate kinase release luminescence, 4 h; normalised: neutral wells 0, clomiphene wells 100; lysis activity, % at 15 µM; 0.2% of 360,000 active;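 active = mean lysis activity across replicates of at least 80%, whatever share of replicates individually reach that level; inactive = mean lysis activity below 80%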
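Assay system: log-phase C. neoformans yeast / Quantity: yeast cell density of 5 × 10^6 cells/mL / Medium: fresh YPD growth medium / Compound: single dose / Timing: static 4 h at 37 °C with compound, 1 h detection / Measured by: adenylate kinase release luminescence / Read-out: lysis from increased AK signal / Benchmarks: Clomiphene as positive lysis control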
Hits are given with their value; [ ] = another dose, or the depositor's remark. Rows were chosen to be rich in hits. Some 3.5% of all compounds tested hit in one or more screens of this group.

How did O=C(NCc1ccccc1)c1cncc(Br)c1 do in these assays?
Wnt act: inactive; ERAP1 inh: inactive; MITF TRPM1 HTS: inactive; Cneo AK release: inactive

How did COc1ccccc1C(=O)NCCC(=O)NC1CCCCC1C (centres undefined) do in these assays?
HIV Env fusion: inactive; Wnt act: inactive; ERAP1 inh: inactive; esBAF inh: inactive; MITF TRPM1 HTS: inactive; Cneo AK release: inactive

What do the screens show for `O=C(c1ccccn1)N1CC[C@@H]2[C@H]1c1cc(C#Cc3ccccc3)ccc1N[C@@H]2CO`?
ERAP1 inh: inactive; esBAF inh: inactive; Cneo AK release: inactive

How did O=C(NC1CCCCCC1)c1ccc2c(=O)n3c(nc2c1)CCCCC3 do in these assays?
esBAF inh: inactive; MITF TRPM1 HTS: 92; Cneo AK release: inactive

What do the screens show for `C[C@H]1CN([C@@H](C)CO)C(=O)Cc2cc(NC(=O)CCN3CCOCC3)ccc2O[C@@H]1CN(C)S(=O)(=O)c1ccc(F)cc1`?
ERAP1 inh: inactive; esBAF inh: inactive; Cneo AK release: inactive

Results for Clc1ccc(OCc2nc(-c3ccncc3)no2)cc1 ?
HIV Env fusion: inactive; Wnt act: inactive; esBAF inh: 62; MITF TRPM1 HTS: inactive; Cneo AK release: inactive

How did O=C(N[C@@H]1C=C[C@H](CC(=O)N2CCc3ccccc3C2)O[C@H]1CO)C1CCC1 do in these assays?
HIV Env fusion: inactive; ERAP1 inh: inactive; esBAF inh: inactive; Cneo AK release: inactive

Results for Cc1ccc(C(=O)O/N=C(\N)c2ccccn2)cc1 ?
HIV Env fusion: 62.4; Wnt act: inactive; ERAP1 inh: inactive; esBAF inh: inactive; MITF TRPM1 HTS: inactive; Cneo AK release: inactive

Results for COc1ccc2c3c(n(C)c2c1)[C@H](CO)N(C(=O)Cc1ccccn1)CC31CN(CC2CCCCC2)C1 ?
ERAP1 inh: inactive

What do the screens show for `CC(=O)NNC(=O)CSc1nnc(-c2ccccc2)c(-c2ccccc2)n1`?
HIV Env fusion: inactive; Wnt act: inactive; ERAP1 inh: inactive; esBAF inh: inactive; Cneo AK release: 92.5

Results for CCOC(=O)C1CCN(C(=O)c2cc3c(ccc4ccccc43)o2)CC1 ?
HIV Env fusion: inactive; Wnt act: 41.6; ERAP1 inh: inactive; esBAF inh: 70.8; MITF TRPM1 HTS: 96.2; Cneo AK release: inactive

How did CO[C@H]1CN(C)C(=O)c2ccc(NC(=O)C3CC3)cc2OC[C@@H](C)N(CCC(F)(F)F)C[C@H]1C do in these assays?
ERAP1 inh: inactive; esBAF inh: inactive; Cneo AK release: inactive

Results for O=C(C[C@H]1CC[C@@H](NC(=O)C2CCOCC2)[C@@H](CO)O1)Nc1nccs1 ?
HIV Env fusion: inactive; ERAP1 inh: inactive; esBAF inh: inactive; Cneo AK release: inactive

Results for C=CCCN(C(CC(C)C)C(=O)OC)S(=O)(=O)c1ccccc1Br (centres undefined) ?
HIV Env fusion: inactive; Wnt act: inactive; ERAP1 inh: inactive; esBAF inh: inactive; MITF TRPM1 HTS: inactive; Cneo AK release: inactive

What do the screens show for `COC(=O)CNc1c(-c2ccccc2)nc2ccc(Br)cn12`?
HIV Env fusion: inactive; esBAF inh: 49.7; Cneo AK release: inactive

How did CC(C)Cn1cnc2c(SCc3ccccc3)nc(N)nc21 do in these assays?
HIV Env fusion: inactive; Wnt act: inactive; ERAP1 inh: inactive; esBAF inh: 75.7; MITF TRPM1 HTS: inactive; Cneo AK release: inactive

Results for CCOc1ccc2nc(NC(=O)c3ccco3)sc2c1 ?
HIV Env fusion: inactive; Wnt act: inactive; ERAP1 inh: inactive; esBAF inh: inactive; MITF TRPM1 HTS: inactive; Cneo AK release: inactive

Results for C/C=C/c1ccc([C@H]2[C@@H](CNS(C)(=O)=O)N(CC3CC3)[C@H]2CO)cc1 ?
ERAP1 inh: inactive; esBAF inh: inactive; Cneo AK release: inactive

How did C[C@@H]1CN([C@H](C)CO)S(=O)(=O)c2ccc(C#C[C@@H](C)O)cc2O[C@@H]1CN(C)C(=O)Nc1ccccc1 do in these assays?
HIV Env fusion: inactive; ERAP1 inh: inactive; esBAF inh: inactive; Cneo AK release: inactive

Results for c1ccc(-c2nc(-c3ccc(-c4ccon4)s3)no2)cc1 ?
HIV Env fusion: inactive; Wnt act: 35.8; esBAF inh: 53.4; MITF TRPM1 HTS: inactive; Cneo AK release: inactive

How did CCNC(=O)C[C@H]1CC[C@@H](NC(=O)NC2CCCCC2)[C@H](CO)O1 do in these assays?
HIV Env fusion: inactive; ERAP1 inh: inactive; esBAF inh: inactive; Cneo AK release: 97

How did O=C(Cn1cc(C(F)(F)F)cc(Cl)c1=O)NCc1ccc(F)cc1 do in these assays?
HIV Env fusion: inactive; Wnt act: inactive; ERAP1 inh: inactive; esBAF inh: 58; MITF TRPM1 HTS: inactive; Cneo AK release: inactive

Results for COC(=O)CCC[C@H]1CC2(C[C@H](CCCO[Si](C)(C)C(C)(C)C)N1C(=O)OC(C)(C)C)OCCO2 ?
HIV Env fusion: 74.4; Wnt act: inactive; esBAF inh: inactive; MITF TRPM1 HTS: inactive; Cneo AK release: inactive

What do the screens show for `C[C@H](CO)N1C[C@H](C)[C@H](CN(C)Cc2ccncc2)Oc2ccc(NC(=O)NC3CCCCC3)cc2CC1=O`?
HIV Env fusion: inactive; ERAP1 inh: inactive; esBAF inh: inactive; Cneo AK release: inactive

What do the screens show for `O=S(=O)(Nc1nc2c(s1)CCCC2)c1ccc2ccccc2c1`?
esBAF inh: inactive; MITF TRPM1 HTS: inactive; Cneo AK release: inactive

How did Nc1c(-c2ccccc2)cnn1-c1ccccc1 do in these assays?
HIV Env fusion: inactive; Wnt act: inactive; ERAP1 inh: inactive; esBAF inh: inactive; MITF TRPM1 HTS: inactive; Cneo AK release: inactive

How did C[C@H]1CN([C@@H](C)CO)C(=O)Cc2cc(NC(=O)NC3CCCCC3)ccc2O[C@H]1CN(C)C do in these assays?
ERAP1 inh: inactive; esBAF inh: inactive; Cneo AK release: inactive

Results for CCn1c(SCC(N)=O)nnc1C(C)C ?
HIV Env fusion: inactive; Wnt act: inactive; ERAP1 inh: inactive; MITF TRPM1 HTS: inactive

How did O=C(Nc1ccccc1F)c1ccc(-c2cccc([N+](=O)[O-])c2)o1 do in these assays?
HIV Env fusion: inactive; Wnt act: inactive; ERAP1 inh: inactive; esBAF inh: inactive; MITF TRPM1 HTS: inactive; Cneo AK release: inactive

How did C[C@@H]1CN([C@H](C)CO)C(=O)c2cc(NC(=O)Nc3ccc(F)cc3)ccc2O[C@@H](C)CCCCO[C@@H]1CN(C)Cc1ccc(C(F)(F)F)cc1 do in these assays?
HIV Env fusion: 57.4[16.7 µM]; ERAP1 inh: inactive; esBAF inh: inactive; Cneo AK release: inactive

How did CC(C)NC(=O)N1CCCCN2[C@H](CO)[C@H](c3ccc(C#Cc4ccccc4)cc3)[C@H]2C1 do in these assays?
ERAP1 inh: inactive; Cneo AK release: inactive
